Source: PubChem BioAssay
An excerpt weighted towards active compounds, which were near 3.2% of everything screened.
Hck Nef HTS = human Hck-Nef kinase inhibition; P08631; Recombinant Hck-YEEI plus Nef, Z-Lyte FRET kinase assay; inhibition, % at 20 µM; 220,000 tested, 0.68% active; AID 463187;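 active means Hck-Nef kinase inhibition above about 50%, limit read from the data; inactive means inhibition below that limit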;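 further: 0% = DMSO with Hck plus Nef and 100% = Hck alone without Nef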
Target sequence (P08631 whole entry, looked up): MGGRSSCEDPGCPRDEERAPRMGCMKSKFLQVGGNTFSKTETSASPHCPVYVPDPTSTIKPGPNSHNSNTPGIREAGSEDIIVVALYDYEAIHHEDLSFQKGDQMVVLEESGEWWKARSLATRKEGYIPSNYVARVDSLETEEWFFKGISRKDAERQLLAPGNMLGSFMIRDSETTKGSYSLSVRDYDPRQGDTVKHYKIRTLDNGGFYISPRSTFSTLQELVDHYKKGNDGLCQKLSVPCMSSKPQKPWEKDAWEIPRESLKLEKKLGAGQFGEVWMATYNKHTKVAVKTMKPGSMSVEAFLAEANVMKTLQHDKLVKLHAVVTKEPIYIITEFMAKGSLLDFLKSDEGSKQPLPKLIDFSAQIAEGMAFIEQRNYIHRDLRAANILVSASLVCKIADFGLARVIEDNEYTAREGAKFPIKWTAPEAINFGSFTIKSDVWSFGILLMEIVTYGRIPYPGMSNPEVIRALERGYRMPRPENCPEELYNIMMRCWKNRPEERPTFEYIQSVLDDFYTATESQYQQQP
Calb biofilm kill = mixture kills Candida albicans biofilm cells. C. albicans biofilm persisters + clotrimazole, fluorescence viability; primary screen in compound mixtures of four per well. AID 1242. inhibition, % at 7.6 µM. 120,000 tested, 0.02% active;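 active means inhibition above 30.3% in the primary screen of four-compound pools, then above 30% when the compound was retested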;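 further: compounds exposed to preformed 24 h biofilms for 48 h; 0% = untreated biofilm control and 100% = clotrimazole plus chlorhexidine kill blank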
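System: C. albicans CAF4-2 wild-type biofilms; Medium: RPMI/MOPS medium, pH 7.0; Reagent: Clotrimazole, 50 µg/mL; Times: biofilm formation 24 h, compound exposure 48 h, 37 °C; Detection: 2-h Alamar Blue fluorescence, 535/590 nm excitation/emission; Evaluation: percent inhibition of biofilm viability.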
14-3-3 Bad PPI = disrupts binding of bovine 14-3-3 zeta to phospho-Bad peptide | 220,000 tested, 0.71% active | P63103 | inhibition, % at 21.7 µM | AID 781 | TR-FRET 14-3-3zeta/Dy647-pBad peptide displacement, 1 h;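 active means inhibition above about 70%, limit read from the data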;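 further: 0% = full 14-3-3 plus peptide FRET controls and 100% = background without 14-3-3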
Target sequence (P63103 whole entry, looked up): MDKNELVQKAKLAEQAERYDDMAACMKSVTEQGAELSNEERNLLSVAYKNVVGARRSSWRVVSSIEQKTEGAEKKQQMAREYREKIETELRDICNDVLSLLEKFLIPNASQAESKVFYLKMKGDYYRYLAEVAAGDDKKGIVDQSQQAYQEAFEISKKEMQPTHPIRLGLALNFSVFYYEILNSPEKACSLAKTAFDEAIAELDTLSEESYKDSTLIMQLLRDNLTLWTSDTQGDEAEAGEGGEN
Mcl1 Noxa PPI = disrupts binding of human Mcl-1 to Noxa peptide; Q07820; TR-FRET Mcl-1/Noxa peptide binding, 2 h; inhibition, % at 21.7 µM; 220,000 tested, 1.5% active;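 active means compounds that cut the protein-peptide binding signal by more than 50% relative to plate controls in a single-dose test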;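 further: His-tagged Mcl-1 with rhodamine Noxa BH3 peptide and terbium anti-His antibody; 0% = Mcl-1 plus Noxa peptide wells and 100% = peptide-only wells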
Bim-Mcl-1 = inhibitors of Bim-Mcl-1 interaction, human; Q07820; Bead-based flow cytometry, Bim peptide-Mcl-1 binding; inhibition, % at 10 µM; 190,000 tested, 0.1% active; AID 1009; in the data active means inhibition above about 40%;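 further: 0% = no compound tracer wells and 100% = peptide blocker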
Mcl1-Bid inh = Mcl-1/Bid interaction inhibition; TR-FRET Mcl-1/Bid-Dy647 peptide binding, 1536-well; inhibition, % at 21.7 µM; 220,000 tested, 0.97% active; AID 1021;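 active means compounds that cut the binding signal by more than half at the single screening dose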;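 further: His-tagged Mcl-1 with europium anti-His antibody binding Bid BH3 peptide; 0% = Mcl-1 plus peptide wells and 100% = peptide-only wells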
Hck Nef conf = Hck-Nef kinase inhibition, confirmation; shares compounds with Hck Nef HTS; Recombinant Hck-YEEI:Nef, Z-Lyte FRET kinase assay; calls only at 10 µM; 1,300 tested, 28% active;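 active means average inhibition of at least 50%, with Z-scores no higher than 3 in both the phospho-tyrosine peptide and fluorescence counterscreens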
Numbers without * were called inactive; i = inactive; . = no result given; + = active, no number; [ ] = remark or other dose.

SMILES | Hck Nef HTS | Calb biofilm kill | 14-3-3 Bad PPI | Mcl1 Noxa PPI | Bim-Mcl-1 | Mcl1-Bid inh | Hck Nef conf
CCc1nc2n(n1)C(O)c1cc([N+](=O)[O-])ccc1S2 (stereo not drawn) | 13.2 | 22.8 | 8.2 | 22.6 | . | 30.2 | .
CCCSC1=N/C(=C\c2ccc([N+](=O)[O-])o2)C(=O)S1 | 50.5* | 12.2 | 46.0 | 78.8* | 1.0 | 6.4 | i
COC(=O)c1c(NC(=O)COC(=O)c2ccc(NC(=O)CC#N)cc2)sc2c1CCCCC2 | 113.0* | 31.5 | 13.0 | 67.1* | 0.0 | 18.5 | +
COc1c(O)ccc(/C=C(\C#N)c2nc3ccccc3[nH]2)c1[N+](=O)[O-] | 50.1* | 14.3 | 27.1 | 37.0 | -1.0 | -60.1 | i
COc1ccc(-c2nc(-c3cccs3)c(-c3cccs3)[nH]2)cc1O | 4.3 | . | 13.4 | 20.1 | 8.0 | -17.9 | .
N#Cc1cc(-c2ccccc2)nc(N2CCNCC2)n1 | 19.2 | 18.8 | 1.3 | -3.1 | . | -46.8 | .
O=C(O)c1ccc2c(c1)C(=O)/C(=C\c1ccco1)C2=O | 61.4* | -10.3 | -1.6 | 66.5* | 3.0 | -48.6 | +
O=C(Nc1ccc2ccccc2c1)c1cn(-c2ccccc2)nc1-c1cccs1 | 0.5 | . | 3.2 | -33.5 | -2.0 | -12.5 | .
O=C(c1ccco1)N1CCN(C(=O)c2cc(-c3ccncc3)nc3ccc(Br)cc23)CC1 | 0.8 | . | . | . | . | . | .
Nc1cccc(-c2nc3ccc(N)cc3s2)c1 | 13.7 | . | -17.7 | 28.9 | 14.0 | -24.2 | .
Cc1ccc(NC(=O)Cn2cccc2)cc1Cl | 0.9 | . | + | 5.5 | 0.0 | -9.1 | .
Cc1ccc(CN2CCN(Cc3cnc(N4CCOCC4)s3)CC2CCO)o1 (stereo not drawn) | 60.7* | 7.7 | -10.5 | 3.2 | -1.0 | -30.7 | i
CC(C)(C)c1cc(-c2csc(Nc3ccccc3)[n+]2Cc2ccc(C(=O)O)cc2)cc(C(C)(C)C)c1O | 76.3* | 26.1 | 42.0 | 91.8* | . | 88.0* | i
O=C(Nc1ccc2oc(=O)ccc2c1)c1ccc(-c2cccc([N+](=O)[O-])c2)o1 | 66.2* | 21.1 | 91.8* | 69.8* | . | 79.5* | i
CC(C)C(C(=O)O)N1C(=O)/C(=C/C=C/c2ccco2)SC1=S (stereo not drawn) | 83.1* | . | 70.9*[fluorescence artefact?] | 102.3* | 0.0 | 97.9* | i
CCN(CC)S(=O)(=O)c1ccc(C(=O)Oc2coc(CSc3nc(C)cc(C)n3)cc2=O)cc1 | 2.9 | 10.7 | -6.2 | 70.4* | 1.0 | -2.6 | .
c1ccc(-c2oc3ncnc(NCCN4CCOCC4)c3c2-c2ccccc2)cc1 | 83.1* | . | 0.8 | 13.0 | -2.0 | 8.2 | +
Cc1nnc(NC(=O)C2CCN(S(=O)(=O)c3ccc(Cl)cc3)CC2)s1 | 6.4 | 13.1 | 7.2 | -22.7 | -2.0 | -4.5 | .
COc1ccc(-c2cc(=O)c3c(O)c(OC)c(O)cc3o2)cc1 | 67.4* | 21.0 | -2.4 | 6.9 | -1.0 | -0.5 | i
C=CCOc1ccc(/C=C2\C(=N)N3N=C(S(=O)(=O)CC)SC3=NC2=O)cc1OC | 1.0 | 20.2 | 4.4 | 29.6 | 1.0 | -9.7 | .
O=C(Nc1ccc(-c2nc3ccccc3[nH]2)cc1)c1c(F)c(F)c(F)c(F)c1F | 112.0* | 13.2 | -3.6 | -17.2 | -1.0 | -4.8 | i
NC(=O)C1=C[C@H](c2ccc(C(F)(F)F)cc2)C[C@H](OCCCCO)O1 | -10.2 | 20.0 | -2.9 | -11.6 | -3.0 | -8.7 | .
CC1CCCCC1NC(=O)CSc1ccc([N+](=O)[O-])cc1 (stereo not drawn) | 15.9 | 14.2 | -2.9 | -11.7 | . | -49.0 | .
CCC(CC)N1CCN(CC2CC=CCC2)CC1 (stereo not drawn) | 14.2 | 9.4 | 48.1 | 30.9 | -1.0 | 41.8 | .
CC(=O)N(C(C)=O)c1ncnc2c1c(-c1ccc(Cl)cc1)nn2C(C)(C)C | 73.5* | -1.8 | -1.9 | 6.4 | 0.0 | -16.1 | i
SMILES | Hck Nef HTS | Calb biofilm kill | 14-3-3 Bad PPI | Mcl1 Noxa PPI | Bim-Mcl-1 | Mcl1-Bid inh | Hck Nef conf
Cc1cccn2c(=O)c3cc(C(=O)O)n(C)c3nc12 | 51.6* | 2.6 | 7.6 | 22.7 | 1.0 | 19.6 | i
COc1ccc(OC)c(-c2c3cc(O)c(=O)cc-3oc3cc(O)c(O)cc23)c1 | 54.4* | 18.4 | 74.6*[fluorescence artefact?] | 90.9* | -116.0 | -1.0 | i
Cc1ccc(S(=O)(=O)NCC(=O)OCC(=O)Nc2ncc(Cl)cc2Cl)cc1 | 0.2 | . | 0.1 | 28.4 | -3.0 | -19.5 | .
N#Cc1cc2c(=O)n3ccccc3nc2n(CCCn2ccnc2)c1=N | 55.4* | . | . | . | 0.0 | . | i
OCCC1CN(Cc2cc(F)ccc2-n2cccn2)CCN1C1CCCC1 (stereo not drawn) | 16.8 | 14.7 | 9.1 | -17.6 | . | -23.6 | .
CC1CCN(CCCCOc2ccc([N+](=O)[O-])cc2)CC1 | 0.1 | . | 51.0 | 8.8 | -3.0 | 9.7 | .
Cn1nc(-c2ccccc2)c(C(=O)NCC(=O)O)c1Cl | 14.2 | 9.0 | 21.9 | 10.8 | -1.0 | -8.5 | .
COC1C=CC(CNC(=O)c2cc3c(=O)n4cccc(C)c4nc3n2C)(OC)O1 (stereo not drawn) | 73.8* | 12.0 | 3.9 | 5.8 | 0.0 | -11.8 | i
Nc1ccc(-c2nc3ccc(N)cc3s2)cc1 | 60.7* | 4.0 | 7.5 | 39.2 | . | -60.4 | i
O=C(Nc1cccc(-c2nc3cccnc3s2)c1)c1ccc(Cl)nc1 | 87.4* | 9.7 | 49.9 | -138.9 | . | -90.2 | i
O=C(CN1CCOCC1)n1c2c(c3ccccc31)CCCC2 | -38.1 | 18.6 | -2.3 | 9.6 | -4.0 | -10.9 | .
COc1cc(-c2cc(=O)c3c(O)cc(O)cc3o2)ccc1O | 54.3* | 17.8 | -3.4 | 43.3 | 4.0 | -9.9 | i
Cc1ccc(C(=O)Nc2cccc(C(F)(F)F)c2)cc1NC(=O)c1nccn1C | 40.1 | 13.7 | 18.8 | -21.8 | . | -11.9 | .
CCOC(=O)C1=NOC(C(=O)NN(C)c2ncc(C(F)(F)F)cc2Cl)C1 (stereo not drawn) | 60.4* | 24.2 | -16.6 | 2.8 | -5.0 | 3.6 | i
O=C(CC1C(=O)NCCN1Cc1ccc(-c2ccccc2)cc1)NCCCn1cccn1 (stereo not drawn) | 21.2 | 23.9 | -7.0 | 13.5 | -4.0 | -12.0 | .
CCc1ccc(OCC(=O)NC(NC(=S)Nc2ccc(Cl)cc2)C(Cl)(Cl)Cl)cc1 (stereo not drawn) | 0.5 | 10.8 | 0.0 | 20.6 | -2.0 | -20.5 | .
CCOC(=O)c1cnc(SCC(=O)Nc2sc(C)c(C)c2C#N)nc1N | 2.1 | . | 14.9 | 4.9 | -2.0 | -3.1 | .
CSC(=S)N/N=C(\C)c1ccc(Br)cc1 | 23.3 | 24.7 | -22.4 | -33.9 | -1.0 | -68.7 | .
O=C(CCC(=O)Nc1ccc(Cl)cc1Cl)N/N=C/c1ccc([N+](=O)[O-])o1 | 14.3 | 20.9 | -5.2 | 6.9 | 2.0 | -59.7 | .
O=C1/C(=C/c2ccco2)SC(=S)N1c1cccnc1 | 90.4* | 9.6 | 85.0* | 94.1* | . | 24.1 | i
O=C(NCc1ccccc1)NC1(C(=O)N2CCN(c3ccccc3)CC2)CCCCC1 | -1.0 | . | 2.0 | 0.5 | -1.0 | -43.0 | .
